In assay [1] the target is T1, Catechol O-methyltransferase (Rattus norvegicus) (UniProt P22734).
T1 sequence (whole entry): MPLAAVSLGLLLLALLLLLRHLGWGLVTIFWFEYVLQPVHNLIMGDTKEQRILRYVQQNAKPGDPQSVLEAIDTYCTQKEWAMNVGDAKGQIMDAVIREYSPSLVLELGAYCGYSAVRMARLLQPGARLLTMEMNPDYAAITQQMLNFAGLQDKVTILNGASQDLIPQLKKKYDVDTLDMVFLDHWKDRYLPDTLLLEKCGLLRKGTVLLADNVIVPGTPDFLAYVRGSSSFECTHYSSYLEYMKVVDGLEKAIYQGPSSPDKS
The experiment in a line: Inhibition constant against Catechol O-methyltransferase from rat liver in the presence of 4 mM of dithiothreitol (DTT).

Assay [2] concerns the target T1, Catechol O-methyltransferase (Rattus norvegicus). The experiment in a line: Inhibition constant against Catechol O-methyltransferase from rat liver in the absence of dithiothreitol (DTT).
Assay [3] is filed under the species Rattus norvegicus. The assay is described as follows: Effect of dialysis on inhibitory potency when COMT is pre-incubated in the absence of dithiothreitol (DTT) (after dialysis (-DTT)). The assay is classed as functional.
For assay [4], the species on record is Rattus norvegicus. The assay is described as follows: Effect of dialysis on inhibitory potency when COMT is pre-incubated with dithiothreitol (DTT) (before dialysis). The assay is classed as functional. A digest of the protocol: (§1)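 Rat liver COMT (male Sprague-Dawley, partially purified, DTT-reactivated before use) preincubated 30 min at 37 °C in 0.2 M phosphate buffer pH 7.6 with 1 mM inhibitor, with or without 8.0 mM DTT. Activity was then assayed directly or after dialysis against 0.2 M phosphate pH 7.6 containing 8.0 mM DTT. Result expressed as % activity remaining.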

The species entered for assay [5] is Rattus norvegicus. The experiment in a line: Effect of dialysis on inhibitory potency when COMT is pre-incubated in the absence of dithiothreitol (DTT) (before dialysis). The format is functional. A digest of the protocol:
as §1

Assay [6] has as its target T1, Catechol O-methyltransferase (Rattus norvegicus). The assay is described as follows: Inhibition of Catechol O-methyltransferase from rat liver at time zero with […] of the enzyme after pre-incubation for 30 min (in presence of DTT).
Assay [7] is filed under the species Rattus norvegicus. The experiment in a line: Effect of dialysis on inhibitory potency when COMT is pre-incubated with dithiothreitol (+DTT) (after dialysis). The format is functional. A digest of the protocol:
as §1

The species named for assay [8] is Rattus norvegicus. The assay is described as follows: Effect of dialysis on inhibitory potency when COMT is pre-incubated in the absence of dithiothreitol (DTT) (after dialysis(+DTT)).
The target in assay [9] is T1, Catechol O-methyltransferase (Rattus norvegicus). The assay is described as follows: Inhibition of Catechol O-methyltransferase from rat liver at time zero with no further inactivation of the enzyme after pre-incubation for 30 min (in absence of DTT).

The term inhibition denotes the change of the read-out against control, counted positive when it falls.

In the case of `COc1c(O)cc(C(=O)O)cc1S`, the figures for the Kii in assay [1] and in assay [2] were 743 µM and 30.2 µM, respectively. Besides, the values for the Kis in assay [1] and in [2] were 1140 µM and 59.9 µM, respectively. In addition, the Activity remaining in the assay filed under Rattus norvegicus [3] was found to be 1%; in the assay listed under Rattus norvegicus [4] it was 70%; in the assay listed under Rattus norvegicus [5], 7%; in the assay listed under Rattus norvegicus [7] it was 87%; in the assay filed under Rattus norvegicus [8] it was 76%. The inhibition in assay [6] is 39%; in assay [9] it was 91%.

These data come from ChEMBL document CHEMBL1122025, “Catechol O-methyltransferase. 11. Inactivation by 5-hydroxy-3-mercapto-4-methoxybenzoic acid” (1982).
